The text below walks through data of PMC8360185 (Chembiochem, 2021).

The test system of the assay is FKBP12-NLuc or FKBP51-NLuc. It is filed as cell-based, human. To be noted: 1 µM Elacridar, 20 nM tracer 2b or 200 nM tracer 2c. The method in brief: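 HEK293T cells expressing C-terminal FKBP-NanoLuc fusions were resuspended in Opti-MEM at 4.6×105 (transient) or 1.81×10^6 cells/mL (stable). Tracer was added from an eightfold stock, and test compound in DMSO was 1:2 serially diluted. Plates were incubated 2 h at 37 °C, then 15 min at RT. NanoGlo substrate (1:664) and extracellular NanoLuc inhibitor (1:2000) were added, with donor read at 450 nm and acceptor at 660 nm after 3 min.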

SMILES strings stand for the structures.

Turning to `COc1ccc(CC[C@@H](OC(=O)[C@@H]2CCCCN2C(=O)[C@H](c2cc(OC)c(OC)c(OC)c2)C2CCCCC2)c2cccc(OCCN3CCOCC3)c2)cc1OC` [SAFit2], the “effect of Elacridar on NanoBRET activity” value was “did not affect”.
In the case of `C=CC[C@@H]1/C=C(\C)C[C@H](C)C[C@H](OC)[C@H]2O[C@@](O)(C(=O)C(=O)N3CCCC[C@H]3C(=O)O[C@H](/C(C)=C/[C@@H]3CC[C@@H](O)[C@H](OC)C3)[C@H](C)[C@@H](O)CC1=O)[C@H](C)C[C@@H]2OC` [FK506] it was “did not affect”.
